The results in this text go back to ChEMBL document CHEMBL4513216, “Probing the Open Global Health Chemical Diversity Library for Multistage-Active Starting Points for Next-Generation Antimalarials” (ACS Infect Dis, 2020).

This data set is described as follows: Toxicity liver stage against HepG2, at 10uM. To be noted: human, HepG2-A16-CD81EGFP cells; read-out: INHIBITION
Details: test concentration 10 uM, cell line HepG2-A16-CD81EGFP. It counts as cell-based. The method, boiled down:
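Uninfected HepG2-A16-CD81EGFP cells, 3 × 10^3 per well, 1536-well, plated on prespotted compound at 10 μM final, parasite-free screening media added to match infected plates; puromycin 10 μM positive, DMSO 0.5% negative; run in parallel with 48 h PbLuc assay at 37 °C, 5% CO2; viability by CellTiter-Glo luminescence, normalized to controls.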
For the compound `COc1ccccc1OCC(=O)N1C[C@@H]2CN(C)CCO[C@@H]2C1`, the cytotoxicity at 10 µM was -2.94%. With `COC(=O)N1CC2=CC(C)(C)COc3ccc(OC)c(c32)C1` the figure was 5%. As to `CN1CCN(C(=O)Cn2nc(C(F)(F)F)c(Br)c2C2CC2)CC1`, the cytotoxicity at 10 µM was -8.5%.

In the case of `CO[C@@H]1CCN(c2nnc(C)s2)C[C@@H]1Cc1cccc(C)c1`, the cytotoxicity at 10 µM amounted to 11.8%.

Consider `CC(N)Cc1ccccc1Sc1ccccc1` (configuration not stated), for which the cytotoxicity at 10 µM is 5.41%. The figure for `CCS(=O)(=O)N1C[C@@H](OCc2cccnc2)[C@H]2OCCC[C@H]21` is 3.6%; for `Cc1nc2c(c(=O)n1C)CCN(C(=O)Cn1cccc1)CC2` it is -2.18%; for `N#Cc1ccc(N2CCC(OCCc3ccccc3)CC2)nc1` it is -9.67%. Take `O=C(NS(=O)(=O)Cc1ccc(F)cc1)C1CCOc2ccccc21` (configuration not stated): the cytotoxicity at 10 µM is -3.22%. With `COc1ncccc1NC(=O)NC(CCCO)c1ccccc1` (configuration not stated) the figure was 11.2%. Consider `COCCNc1nnc(-c2ccc(C)nc2)s1`, for which the cytotoxicity at 10 µM was -8.55%.

As for `COCCNC(=O)[C@@H]1CN(c2ncccn2)C[C@H]2OCC[C@H]21`, the cytotoxicity at 10 µM is -68.4%.

`Cn1ccc(NC(=O)CN2CCN(C3CCCC3)C(=O)C2)n1`: the cytotoxicity at 10 µM was 4.31%. Regarding `Cc1nc(N(CCC(N)=O)Cc2ccccc2)c2nc(C)oc2n1`, the cytotoxicity at 10 µM was -3.86%. With `Cc1ccnc(C2CN(c3ccnc(C)n3)C2)n1`, the cytotoxicity at 10 µM is -2.4%. Consider `COCCc1noc(CN2CCN(c3ccc(OC)cc3)C(=O)C2C)n1` (configuration not stated), for which the cytotoxicity at 10 µM was determined as 0.296%. Consider `CC(C)N1CCOCC2(CN(Cc3ccccn3)CCO2)C1` (configuration not stated), for which the cytotoxicity at 10 µM turned out to be 6.46%. For `Cc1nn(-c2ccccc2)c(C)c1CN1CCNCC1`, the cytotoxicity at 10 µM stood at 6.19%. Consider `Cc1cccc(CN2CCc3onc(Cn4cccc4)c3C2)n1`, for which the cytotoxicity at 10 µM was found to be 7.81%. The figure for `Cc1ccc(NCc2nc3n(n2)CCCCC3)c(C)c1` is 4.7%; for `CN(C)c1nccc(N2CCO[C@H]3CN(CC4CCOCC4)C[C@H]32)n1` it is -7.21%; for `Cc1ccc(N2CC[C@@H](NC(=O)c3cnccn3)[C@H](O)C2)nn1` it is -6.79%. With `CC(NC(=O)CCCN(C)C)c1cn(-c2ccccc2)nn1` (configuration not stated) the figure was -22.7%; with `CO[C@@H]1CCC[C@@H](NC(=O)c2cccc(F)c2)[C@H]1O`, 1.65%. For the compound `Cc1ccc(-n2cc(CN3CCOCC3)c(-c3cccc(C)c3)n2)cc1`, the cytotoxicity at 10 µM is -0.906%. Consider `CCN1CCN(CCCNC(=O)c2cc3ccc(C)cc3nc2C)CC1`, for which the cytotoxicity at 10 µM turned out to be 5.33%. With `c1ccc2c(c1)CCN(c1nc(N3CCOCC3)c3nn[nH]c3n1)C2` the figure was 11.6%; with `Cc1cnc(C)c(N2CCC(Cc3ccccc3Cl)(C(=O)O)CC2)n1`, 3.4%; with `CC(=O)N1CCCC2(CCN(C(=O)c3nn(C)c4ccccc34)CC2)C1`, 2.26%. With `COCC(O)CN1CC(C)(C)CN(C(=O)CCc2ccccc2)CC1=O` (configuration not stated) the figure was -1.83%; with `CC(C)CCNC(=O)NC(C)c1nncn1C` (configuration not stated), -9.9%; with `Cc1cccc(-n2cc(C(=O)N3CCCC(n4cccn4)C3)nn2)c1` (configuration not stated), -0.168%. With `O=C(NC1CCCc2nc(N3CCOCC3)ncc21)C1CCCCC1` (configuration not stated) the figure was -19.9%; with `Cc1noc(C)c1CN1C(=O)[C@@H]2CC[C@H]1CN(Cc1ncc[nH]1)C2`, 5.85%; with `CCCc1nc(N[C@H]2COC[C@@H]2N2CCCC2)c2cnn(C)c2n1`, -6.56%. With `COc1cccc2c(=O)n(Cc3cc(C4CC4)[nH]n3)cnc12`, the cytotoxicity at 10 µM is 3.76%. Turning to `N#CC1COCCN1S(=O)(=O)c1ccc(F)c(Br)c1` (configuration not stated), the cytotoxicity at 10 µM turned out to be 4.43%.

Take `CC(C)n1cnc2c1C(C(=O)NCCC#N)N(Cc1ccccc1)CC2` (configuration not stated): the cytotoxicity at 10 µM is -7.2%. With `O=C(c1ccc(COc2ccccc2Cl)o1)N1N=CCC1(O)C(F)(F)F` (configuration not stated) the figure was 14.5%. Take `COCCC(=O)N1CCCC2(CCC(=O)N2CCOC)CC1` (configuration not stated): the cytotoxicity at 10 µM amounted to 2.52%. With `CCn1ccnc1CN1CCCN(C(=O)c2ccc(C#N)cc2)CC1` the figure was -6.96%; with `CN(C)C(=O)CN1CCOCC2(CCN(CC3CCOCC3)CC2)C1`, 8.55%; with `COCCC(=O)NCCc1nc2cc(-c3ccc(OC)cc3)ncn2n1`, 10.5%.

Take `CC(CCSc1ccccc1)N1CCN(C(=O)c2cccs2)CC1` (configuration not stated): the cytotoxicity at 10 µM is 25.5%. The figure for `Cc1nc2ccccn2c1CN1C[C@@H](CN(C)C)[C@@H](CO)C1` is 0.743%; for `CC(C)(C)S(=O)(=O)c1ccc(N2CCC(n3cncn3)CC2)cn1` it is 3.94%. The figure for `COc1cc(OC)c(CNC(=O)NCc2ccc(C#N)cc2)c(OC)c1` is 8.01%; for `COc1cccc(CNCc2c(C)nn(C)c2N(C)C)c1` it is -2.51%; for `CC(=O)N1CC[C@H]2N(C)CC[C@@]2(C(=O)Nc2cccnc2)CC1` it is -111%. In the case of `N#Cc1ccc(F)c(CSCCN2CCOCC2)c1`, the cytotoxicity at 10 µM was -5.71%. With `OC(COCc1cccs1)Cn1cc(Br)cn1` (configuration not stated) the figure was 1.91%; with `Cc1nc(-c2ccccc2)n(CC(=O)NCC(C)C)n1`, -2.97%.

As to `O=C1CN(Cc2nnc(-c3ccc(Cl)cc3)o2)CCN1`, the cytotoxicity at 10 µM is -0.238%. Consider `O=C([C@H]1CCCO1)N1CCCC2(CCN(Cc3ccncc3)C2=O)C1` (some centres not stated), for which the cytotoxicity at 10 µM came to 11.9%. The figure for `O=C(NCCNc1cnccn1)N1CCCCCC1` is -3.33%. The figure for `CCc1nc(C)c(C(=O)N(C)Cc2cnn(-c3cccc(OC)c3)c2)s1` is 11.7%.

Take `COc1ccc(-c2cnc3n2CCNC32CCN(S(C)(=O)=O)CC2)cc1`: the cytotoxicity at 10 µM is -2.72%.

On to `COCCCNc1c(C#N)c2c(c3nncn13)CN(C)CC2`, for which the cytotoxicity at 10 µM was 5.86%.

Consider `Cc1cc(C)c(CNC(=O)N2CCN(c3cnccn3)CC2)c(=O)[nH]1`, for which the cytotoxicity at 10 µM is -2.58%. `COc1ccc(C2CCCN2c2nnc(C)s2)c(OC)c1` (configuration not stated): the cytotoxicity at 10 µM was found to be 9.74%. With `COc1ccc(OC)c(-n2cnnc2CCN)c1` the figure was 9.83%; with `CC(C)(C)c1ncc(C(=O)NCCNC(=O)c2ccccc2)s1`, -8.08%. As to `CCOCCn1nc(C)cc1C(=O)N1CCN(C(C)C)C(CC)C1` (configuration not stated), the cytotoxicity at 10 µM was -14.2%. With `CCC(CO)NCc1ccc(-c2ccccc2)o1` (configuration not stated) the figure was 4.42%; with `Cn1cc(-c2cnc3n2CCC32CCN(S(=O)(=O)C3CC3)CC2)cn1`, -139%. On to `CC(C)Cn1cncc1Cn1cccc(C(F)(F)F)c1=O`, for which the cytotoxicity at 10 µM was -10.2%. Regarding `COCCC1(CO)CCCN(C(=O)c2cc(C#N)c(=O)[nH]c2C)C1` (configuration not stated), the cytotoxicity at 10 µM is -37.7%. With `CCCn1cc(NC(=O)c2cccnc2O)ccc1=O` the figure was -13.1%; with `O=C1CC2(CCCCN2C(=O)Cc2ccccc2)CN1c1cccnc1` (configuration not stated), -2.71%. With `CCc1cccc(N2CCC(NC(=O)c3ccoc3C)CC2)c1` the figure was -10.8%; with `Cc1nc(Nc2nnc(C)s2)cc(C2CCCN2C2CCCC2)n1` (configuration not stated), -16.7%; with `O=C(c1ccoc1)N1CCn2nc(CN3CCSCC3)cc2C1`, -57.8%. Consider `CCc1nnc2ccc(NCC3(N4CCCCC4)CCOCC3)nn12`, for which the cytotoxicity at 10 µM was -8.39%. With `O=C(c1ccncc1)N1CCOC2(CCCN(c3nncs3)C2)C1` (configuration not stated) the figure was -98%. As for `Cn1cc(C(C)(O)CNc2ccccn2)cn1` (configuration not stated), the cytotoxicity at 10 µM is -43.6%.

In the case of `O=C(Cc1cccc(F)c1)NCCNCc1ccc2c(c1)CCO2`, the cytotoxicity at 10 µM is -12.5%. Take `Cc1cnn(CC2CN(Cc3nc4ccccc4c(=O)[nH]3)CCO2)c1` (configuration not stated): the cytotoxicity at 10 µM is -7.62%. In the case of `Cn1ccnc1C1CCN(C(=O)COCC(F)(F)C(F)F)CC1`, the cytotoxicity at 10 µM was -45.2%. Consider `COc1ccc(CN(Cc2ccsc2)CC2CCCO2)cn1` (configuration not stated), for which the cytotoxicity at 10 µM is -6.16%. As to `COc1cc(C(C)NCc2ncccc2C)ccc1SC(F)F` (configuration not stated), the cytotoxicity at 10 µM is -8.47%. With `COc1ccc(CC(=O)NCC(O)c2sccc2C)cc1OC` (configuration not stated) the figure was 11.4%; with `CC(C)n1nc(CN2CCOCC2)c2c1CN(Cc1ccsc1)C2`, -132%. The figure for `COc1cccc(CNCc2ccnc(N3CCOCC3)c2)c1OC` is 7.26%; for `Cc1noc(C)c1-c1cncc(C2CCCN2Cc2c[nH]cn2)n1` (configuration not stated) it is -12.4%; for `CCCN1CCCN(C(=O)c2oc(C)nc2C)CC1` it is 24.3%.

For `COCC1CC2(CCN(C(=O)c3ccc(C)nc3)CC2)CO1` (configuration not stated), the cytotoxicity at 10 µM was -127%. Regarding `CC(C)N(CCS(C)(=O)=O)Cc1csc(-c2ccccc2F)n1`, the cytotoxicity at 10 µM was -49.3%. Turning to `COCC(C)NC(=O)c1cc(C)n(-c2cccc(OC)c2)c1C` (configuration not stated), the cytotoxicity at 10 µM is -13.9%. Consider `COCCN1CCN(Cc2cccc(C(=O)N(C)C)c2)CC1C` (configuration not stated), for which the cytotoxicity at 10 µM is 5%. With `COc1cc2c(cc1CNCc1cccnc1-n1cccn1)OC(C)C2` (configuration not stated) the figure was 4.6%. With `O=S(=O)(Cc1nc(C2CC2)no1)c1ccccc1F`, the cytotoxicity at 10 µM was 8.11%. With `Cn1ccnc1C(=O)N1CCC2(CCN2c2ncccn2)C1` (configuration not stated) the figure was -0.736%; with `COCCN1C[C@H]2CC[C@@]3(N=C(C)N(CC4CC4)C3=O)[C@H]2C1`, -7.5%; with `CCc1nnc2n1CCN(CC(=O)N(CC)C1=CCCCC1)C2`, -0.0192%. With `Cc1cc(N2CCC(C(=O)NC3CC3)CC2)nc(-c2ccncc2)n1` the figure was -17%; with `CC(C)Oc1ncccc1CNC(=O)N1CCCC1c1ccsc1` (configuration not stated), -8.25%; with `Cc1ncsc1C(=O)Nc1ccccn1`, 11.3%.
